To fix the notation:
B1: Osa-1-4 twister ribozyme (parent)
chain: CCGCCUAACACUGCCAAUGCCGGUCCCAAGCCCGGAUAAAAGUGGAGGGGGCGG

The data set covers variants of B1. Description: self-cleavage, relative activity (ratio to wild type); higher = more cleavage; co-transcriptional. Put shortly: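 A DNA template was synthesised for a 54-nucleotide twister ribozyme from Oryza sativa, with 97 % wild-type base and 1 % of each other base at each of the 48 positions downstream of the cleavage site. The ribozyme cleaved itself co-transcriptionally during 2 h of in vitro transcription at 37 °C. Reverse transcription with a template-switching oligonucleotide, PCR amplification and deep sequencing followed, and cleavage status came from reads with or without upstream sequence. Relative activity is the fraction cleaved normalised to wild type.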
On to G45U U24A, for which the self-cleavage stood at 0.04.

As for G45U U24C, the self-cleavage worked out at 0.04.

Take G45U U24G: the self-cleavage is 0.02.

Take G44U U18C: the self-cleavage came to 0.69.

For G44U U18A, the self-cleavage was determined as 0.83.

As for G44U U18G, the self-cleavage is 0.64.

As to G42U U37G, the self-cleavage amounted to 0.15.

G42U U37C: the self-cleavage is 0.11.

Consider G42U U37A, for which the self-cleavage was determined as 0.09.

For A46C G19U, the self-cleavage came out at 0.04.

Regarding A46C G19A, the self-cleavage worked out at 0.05.

Consider A46C G19C, for which the self-cleavage came out at 0.02.

Turning to G44C U12C, the self-cleavage stood at 0.31.

G44C U12A: the self-cleavage amounted to 0.4.

With G44C U12G, the self-cleavage worked out at 0.08.

For G45C G54C, the self-cleavage was 0.07.

For G45C G54A, the self-cleavage amounted to 0.08.

With G45C G54U, the self-cleavage was determined as 0.17.

Turning to G44U G54A, the self-cleavage was found to be 0.88.

G44U G54U: the self-cleavage was 0.9.

Take G44U G54C: the self-cleavage came out at 0.92.

Turning to G44A U37G, the self-cleavage turned out to be 1.

Turning to G44A U37C, the self-cleavage was 1.01.

For the variant G44A U37A, the self-cleavage turned out to be 0.7.

Take G44A U43A: the self-cleavage worked out at 0.88.

Turning to G44A U43G, the self-cleavage amounted to 0.67.

With G44A U43C, the self-cleavage turned out to be 0.1.

Consider G44C G53U, for which the self-cleavage stood at 0.38.

Turning to G44C G53A, the self-cleavage amounted to 0.81.

Consider G44C G53C, for which the self-cleavage came to 0.09.

For G44U G50A, the self-cleavage is 0.58.

Consider G44U G50C, for which the self-cleavage is 0.83.

Turning to G44U G50U, the self-cleavage was 0.97.

With G42U, the self-cleavage came to 0.14.

G42C U37G: the self-cleavage is 0.39.

Take G42C U37C: the self-cleavage came out at 0.34.

With G44C U43C, the self-cleavage was found to be 0.73.

Turning to G44C U43A, the self-cleavage was 0.74.

Regarding G44C U43G, the self-cleavage was found to be 0.07.

For G45C G50A, the self-cleavage came out at 0.08.

Consider G45C G50C, for which the self-cleavage was 0.07.

Turning to G45C G50U, the self-cleavage was determined as 0.06.

Take G45C U43C: the self-cleavage is 0.06.

Turning to G45C U43A, the self-cleavage was determined as 0.06.

In the case of G45C U43G, the self-cleavage amounted to 0.04.

In the case of G44U, the self-cleavage turned out to be 0.93.

Turning to G44A, the self-cleavage is 0.97.

G44C: the self-cleavage turned out to be 0.98.

Take G42U G44C: the self-cleavage worked out at 0.26.

For G42U G44A, the self-cleavage came to 0.35.

For the variant G42U G44U, the self-cleavage stood at 0.15.

G45U G53C: the self-cleavage was 0.03.

G45U G53A: the self-cleavage was 0.07.

Turning to G45U G53U, the self-cleavage was 0.05.

Consider G45U U12A, for which the self-cleavage stood at 0.06.

For G45U U12G, the self-cleavage was 0.07.

For G45U U12C, the self-cleavage is 0.06.

Take G44C U37C: the self-cleavage worked out at 1.

With G44C U37A, the self-cleavage turned out to be 0.71.

As to G44C U37G, the self-cleavage is 1.02.

For A46C C20G, the self-cleavage was determined as 0.03.

For A46C C20A, the self-cleavage was found to be 0.04.

For A46C C20U, the self-cleavage worked out at 0.07.

With G44U G51U, the self-cleavage stood at 0.19.

Take G44U G51A: the self-cleavage came to 0.69.

For G44U G51C, the self-cleavage turned out to be 0.07.

Regarding A46C C32A, the self-cleavage is 0.03.

In the case of A46C C32G, the self-cleavage was 0.03.

On to A46C C32U, for which the self-cleavage came to 0.04.

A46C C15G: the self-cleavage came out at 0.04.

On to A46C C15A, for which the self-cleavage amounted to 0.03.

A46C C15U: the self-cleavage amounted to 0.04.

On to G45C U24A, for which the self-cleavage turned out to be 0.04.

G45C U24C: the self-cleavage is 0.02.

As to G45C U24G, the self-cleavage is 0.01.

For the variant G45A, the self-cleavage came out at 0.52.

For G45U, the self-cleavage amounted to 0.17.

For G45C, the self-cleavage is 0.06.

As to G44A G53U, the self-cleavage is 0.47.

For G44A G53A, the self-cleavage was 0.83.

In the case of G44A G53C, the self-cleavage was 0.1.

Regarding G45A G51U, the self-cleavage came out at 0.07.

Regarding G45A G51A, the self-cleavage was 0.12.

In the case of G45A G51C, the self-cleavage is 0.06.

Regarding G44U U12C, the self-cleavage is 0.43.

For G44U U12G, the self-cleavage stood at 0.15.

For G44U U12A, the self-cleavage amounted to 0.11.

Regarding G44A G54C, the self-cleavage is 0.93.

On to G44A G54A, for which the self-cleavage was 0.92.

Consider G44A G54U, for which the self-cleavage was found to be 0.94.

In the case of A46C C31G, the self-cleavage turned out to be 0.02.

Turning to A46C C31A, the self-cleavage was found to be 0.01.

Consider A46C C31U, for which the self-cleavage stood at 0.04.

With G45A G53C, the self-cleavage is 0.05.

Consider G45A G53A, for which the self-cleavage amounted to 0.09.

On to G45A G53U, for which the self-cleavage was 0.07.

Turning to G45A U12G, the self-cleavage was 0.07.

For the variant G45A U12A, the self-cleavage is 0.09.

For G45A U12C, the self-cleavage stood at 0.09.

With G45C G47C, the self-cleavage came to 0.05.

Consider G45C G47U, for which the self-cleavage turned out to be 0.05.

In the case of G45C G47A, the self-cleavage is 0.05.

On to G44A U24A, for which the self-cleavage is 0.06.

With G44A U24G, the self-cleavage was 0.03.

As to G44A U24C, the self-cleavage came to 0.08.

For G42U G47A, the self-cleavage is 0.05.

Regarding G42U G47C, the self-cleavage turned out to be 0.02.

Regarding G42U G47U, the self-cleavage was found to be 0.03.

With G45U G48C, the self-cleavage is 0.04.

On to G45U G48A, for which the self-cleavage came out at 0.04.

In the case of G45U G48U, the self-cleavage was 0.04.

With G44U G48U, the self-cleavage is 0.07.

In the case of G44U G48C, the self-cleavage is 0.07.

G44U G48A: the self-cleavage worked out at 0.06.

With G44A G45C, the self-cleavage was found to be 0.07.

For the variant G44A G45A, the self-cleavage was determined as 0.16.

For G44A G45U, the self-cleavage was found to be 0.07.

As to G44A G51A, the self-cleavage was found to be 0.79.

As for G44A G51C, the self-cleavage was found to be 0.08.

As to G44A G51U, the self-cleavage was 0.28.

Regarding G42U U18G, the self-cleavage was 0.28.

As for G42U U18A, the self-cleavage is 0.29.

With G42U U18C, the self-cleavage was 0.23.

Turning to G44C G50U, the self-cleavage was found to be 1.

In the case of G44C G50C, the self-cleavage came out at 0.81.

As to G44C G50A, the self-cleavage is 0.5.

Turning to G44A G50U, the self-cleavage was determined as 0.97.

As to G44A G50C, the self-cleavage was determined as 0.91.

In the case of G44A G50A, the self-cleavage was determined as 0.71.

On to G45U G50C, for which the self-cleavage was determined as 0.07.

For the variant G45U G50U, the self-cleavage stood at 0.09.

Turning to G45U G50A, the self-cleavage worked out at 0.12.

For G45A G49U, the self-cleavage is 0.04.

Consider G45A G49A, for which the self-cleavage amounted to 0.05.

Turning to G45A G49C, the self-cleavage came out at 0.05.

As for G44A G48C, the self-cleavage came to 0.06.

Take G44A G48U: the self-cleavage is 0.06.

Take G44A G48A: the self-cleavage was found to be 0.07.

Regarding G44C G51A, the self-cleavage turned out to be 0.67.

Take G44C G51C: the self-cleavage amounted to 0.07.

As to G44C G51U, the self-cleavage is 0.16.

For the variant G42U G45A, the self-cleavage worked out at 0.05.

Consider G42U G45U, for which the self-cleavage was 0.04.

As to G42U G45C, the self-cleavage was determined as 0.03.

Regarding A46C C27A, the self-cleavage stood at 0.03.

In the case of A46C C27U, the self-cleavage worked out at 0.04.

As to A46C C27G, the self-cleavage amounted to 0.01.

Turning to A46C C11A, the self-cleavage came out at 0.04.

In the case of A46C C11G, the self-cleavage came out at 0.03.

For the variant A46C C11U, the self-cleavage turned out to be 0.05.

Consider G45A G47U, for which the self-cleavage was 0.06.

On to G45A G47A, for which the self-cleavage was 0.06.

As to G45A G47C, the self-cleavage came out at 0.05.

With G45C G48A, the self-cleavage was 0.03.

Consider G45C G48C, for which the self-cleavage was found to be 0.04.

Consider G45C G48U, for which the self-cleavage stood at 0.02.

Take A46C C9G: the self-cleavage was 0.05.

Take A46C C9U: the self-cleavage was 0.02.

In the case of A46C C9A, the self-cleavage turned out to be 0.03.

With G44C G54C, the self-cleavage stood at 0.92.

For the variant G44C G54U, the self-cleavage came to 0.92.

With G44C G54A, the self-cleavage was determined as 0.89.

Regarding G44A G49C, the self-cleavage was determined as 0.06.

With G44A G49A, the self-cleavage was found to be 0.07.

As to G44A G49U, the self-cleavage was 0.07.

Regarding G45U G49C, the self-cleavage was 0.02.

Regarding G45U G49U, the self-cleavage was determined as 0.04.

Values taken from the RNAGym collection of RNA variant scans (doi:10.1002/anie.201605470).
